This is an account of results in ChEMBL document CHEMBL2157991, “Synthesis and pharmacological evaluation of 2,4-dinitroaryldithiocarbamate derivatives as novel monoacylglycerol lipase inhibitors” (J Med Chem, 2012).

The target in assay [1] is T1, Monoglyceride lipase (Homo sapiens, UniProt Q99685).
T1 sequence (Q99685 whole entry): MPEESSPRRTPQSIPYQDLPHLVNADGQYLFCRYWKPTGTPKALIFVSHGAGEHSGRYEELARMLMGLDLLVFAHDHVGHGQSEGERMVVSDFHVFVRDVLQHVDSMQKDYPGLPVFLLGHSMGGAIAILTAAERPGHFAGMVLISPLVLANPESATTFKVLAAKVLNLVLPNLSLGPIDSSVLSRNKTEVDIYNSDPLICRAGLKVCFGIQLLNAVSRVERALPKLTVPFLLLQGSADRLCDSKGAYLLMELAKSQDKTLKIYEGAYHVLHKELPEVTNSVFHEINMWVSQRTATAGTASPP
As to the kind of experiment: Inhibition of human recombinant MAGL using [3H]-2-OG as substrate after 10 mins by liquid scintillation counter. The method in brief:
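Purified recombinant hMAGL (5 ng; Tris pH 8.0, 50 mM, 0.1% BSA) with inhibitor in DMSO and [3H]-2-OG (10 μM), 10 min at 37 °C; stopped with ice-cold methanol–chloroform, aqueous-phase radioactivity by liquid scintillation, no-enzyme blanks subtracted; pIC50 from dose–response, mean ± SEM of three experiments in duplicate.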

The target in assay [2] is T2, Fatty-acid amide hydrolase 1 (Homo sapiens, UniProt O00519).
T2 sequence (O00519 whole entry): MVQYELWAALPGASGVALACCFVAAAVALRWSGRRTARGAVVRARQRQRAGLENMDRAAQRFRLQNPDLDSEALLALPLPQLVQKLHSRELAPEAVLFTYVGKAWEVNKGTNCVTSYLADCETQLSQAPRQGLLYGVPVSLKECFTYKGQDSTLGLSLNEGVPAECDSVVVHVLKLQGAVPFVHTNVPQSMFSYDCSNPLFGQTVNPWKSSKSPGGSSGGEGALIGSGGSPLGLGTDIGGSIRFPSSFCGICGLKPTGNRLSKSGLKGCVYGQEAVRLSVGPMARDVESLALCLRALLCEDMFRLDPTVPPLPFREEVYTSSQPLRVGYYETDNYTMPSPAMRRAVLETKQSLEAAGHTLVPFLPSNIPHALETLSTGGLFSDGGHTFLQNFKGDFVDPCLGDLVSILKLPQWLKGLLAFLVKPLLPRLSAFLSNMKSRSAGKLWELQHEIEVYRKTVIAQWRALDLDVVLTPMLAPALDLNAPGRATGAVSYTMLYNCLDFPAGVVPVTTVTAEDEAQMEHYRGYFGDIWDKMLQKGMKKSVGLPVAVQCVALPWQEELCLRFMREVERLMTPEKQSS
As to the kind of experiment: Inhibition of human recombinant FAAH assessed as conversion of [3H]AEA to [3H]ethanolamine after 10 mins by liquid scintillation counter. The method in brief:
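Human recombinant FAAH (6 ng protein, Tris-EDTA) with inhibitor in DMSO; [3H]AEA at 2 μM final, 10 min at 37 °C; stopped with ice-cold methanol–chloroform, [3H]ethanolamine in aqueous layer counted by liquid scintillation, buffer blanks subtracted; pIC50 from dose–response, mean ± SEM of three experiments in duplicate.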

pIC50: −log10 of the molar value.

Turning to `CC(C)(C)c1ccc(CN2CCN(C(=S)Sc3ccc([N+](=O)[O-])cc3[N+](=O)[O-])CC2)cc1`, the negative-log IC50 (pIC50) in assay [1] was 6.81; in assay [2] it was 5.76.
